Assay results: ChEMBL document CHEMBL1137645, “Functional characterization of TcaA: minimal requirement for teicoplanin susceptibility and role in Caenorhabditis elegans virulence” (2007)
Activity calls are given as the source filed them. The calls are words filed in the database; no cut-off is given here.

What was measured:
Assay type in all cases: functional, organism-based
Staphylococcus aureus [1] = test: Induction of VraSR-dependent tcaA gene expression in Staphylococcus aureus KVR expressing N315 delta-vraSr mutant at 2 ug/mL after 30 mins by Northern blot analysis
How it was run: (§1)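 Total RNA, 10 µg per sample, was separated on a 1.5% agarose–20 mM guanidine thiocyanate gel in 1x TBE, then Northern blotted.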

Staphylococcus aureus [2] = test: Induction of VraSR-dependent tcaA gene expression in Staphylococcus aureus N315 at 10 ug/mL after 30 mins by Northern blot analysis; how it was run: as §1
Staphylococcus aureus [3] = test: Induction of VraSR-dependent tcaA gene expression in Staphylococcus aureus N315 at 16 ug/mL after 30 mins by Northern blot analysis; how it was run: as §1
Staphylococcus aureus [4] = test: Induction of VraSR-dependent tcaA gene expression in Staphylococcus aureus KVR expressing N315 delta-vraSr mutant at 10 ug/mL after 30 mins by Northern blot analysis; how it was run: as §1

Structure (SMILES) | Activity (Staphylococcus aureus [1]) | Activity (Staphylococcus aureus [2]) | Activity (Staphylococcus aureus [3]) | Activity (Staphylococcus aureus [4])
Cc1onc(-c2ccccc2)c1C(=O)N[C@@H]1C(=O)N2[C@@H]1SC(C)(C)[C@@H]2C(=O)O | inactive | Active | Active | inactive
CN[C@H](CC(C)C)C(=O)N[C@H]1C(=O)N[C@@H](CC(N)=O)C(=O)N[C@H]2C(=O)N[C@H]3C(=O)N[C@H](C(=O)N[C@H](C(=O)O)c4cc(O)cc(O)c4-c4cc3ccc4O)[C@H](O)c3ccc(c(Cl)c3)Oc3cc2cc(c3O[C@@H]2O[C@H](CO)[C@@H](O)[C@H](O)[C@H]2O[C@H]2C[C@](C)(N)[C@H](O)[C@H](C)O2)Oc2ccc(cc2Cl)[C@H]1O | inactive | Active | Active | inactive
